From ChEMBL document CHEMBL1143086, “Novel HCV NS5B polymerase inhibitors derived from 4-(1',1'-dioxo-1',4'-dihydro-1'lambda(6)-benzo[1',2',4']thiadiazin-3'-yl)-5-hydroxy-2H-pyridazin-3-ones. Part 3: Further optimization of the 2-, 6-, and 7'-substituents and initial pharmacokinetic assessments” (Bioorg Med Chem Lett, 2008)
≈ marks a conversion by molar mass, not a printed value.

Key:
[1] = Aqueous solubility at pH 7.4; type: physicochemical; conditions: buffer
Summary of the method: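 Solubility determined in water at pH 7.4.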

[2] = Apparent permeability from apical to basolateral side in human Caco-2 cells at 10 uM; type: ADME, cell-based
[3] = Volume of distribution at steady state in cynomolgus monkey at 5 mg/kg, iv; type: ADME, organism-based, Macaca fascicularis; design: dose 5 mg/kg, route intravenous; conditions: in vivo, read-out: Vdss
Cynomolgus monkey [4] = assay: AUC (0 to infinity) in cynomolgus monkey at 5 mg/kg, po; type: ADME, organism-based, Macaca fascicularis, Plasma; design: time infinity, dose 5 mg/kg, route oral; conditions: in vivo
Cynomolgus monkey [5] = assay: AUC (0 to infinity) in cynomolgus monkey at 5 mg/kg, iv; type: ADME, organism-based, Macaca fascicularis, Plasma; design: time infinity, dose 5 mg/kg, route intravenous; conditions: in vivo
[6] = Oral bioavailability in cynomolgus monkey at 5 mg/kg; type: ADME, organism-based, Macaca fascicularis; conditions: in vivo
[7] = Ratio of drug level in liver to plasma in Sprague-Dawley rat at 3 mg/kg, po after 1 hr; type: ADME, organism-based; design: dose 3 mg/kg, route oral; conditions: liver and plasma
Summary of the method: (§1)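 Sprague–Dawley rats were given a single 3 mg/kg dose iv or po. Plasma and liver concentrations were measured at 1, 4, 8 and 12 h. Liver was not sampled at 1, 4 or 8 h after iv dosing. Liver-to-plasma concentration ratio was calculated at each time point.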

[8] = Ratio of drug level in liver to plasma in Sprague-Dawley rat at 3 mg/kg, po after 4 hrs; type: ADME, organism-based; design: dose 3 mg/kg, route oral; conditions: liver and plasma; summary of the method: as §1
[9] = Ratio of drug level in liver to plasma in Sprague-Dawley rat at 3 mg/kg, po after 8 hrs; type: ADME, organism-based; design: dose 3 mg/kg, route oral; conditions: liver and plasma; summary of the method: as §1
[10] = Ratio of drug level in liver to plasma in Sprague-Dawley rat at 3 mg/kg, po after 12 hrs; type: ADME, organism-based; design: dose 3 mg/kg, route oral; conditions: liver and plasma; summary of the method: as §1
[11] = Ratio of drug level in liver to plasma in Sprague-Dawley rat at 3 mg/kg, iv after 12 hrs; type: ADME, organism-based; design: dose 3 mg/kg, route intravenous; conditions: liver and plasma; summary of the method: as §1
[12] = Volume of distribution at steady state in iv dosed Sprague-Dawley rat; type: ADME, organism-based; conditions: in vivo, read-out: Vdss
Summary of the method: (§2)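 Sprague–Dawley rats got a single 3 mg/kg dose iv or po, with n = 12 (po) and 3 (iv). Plasma concentrations were followed over time to derive PK parameters.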

Rattus norvegicus [13] = assay: AUC (0 to infinity) in po dosed Sprague-Dawley rat; type: ADME, organism-based, Plasma; design: time infinity, route oral; conditions: in vivo; summary of the method: as §2
Rattus norvegicus [14] = assay: AUC (0 to infinity) in iv dosed Sprague-Dawley rat; type: ADME, organism-based, Plasma; design: time infinity, route intravenous; conditions: in vivo; summary of the method: as §2
[15] = Oral bioavailability in Sprague-Dawley rat; type: ADME, organism-based; conditions: in vivo; summary of the method: as §2

solubility [1] [µM]	Papp A→B at 10 µM [2] [×10⁻⁶ cm/s]	Vd [3] [L/kg]	AUC (Cynomolgus monkey [4]) [ng·h/mL]	AUC (Cynomolgus monkey [5]) [ng·h/mL]	bioavailability [6] [%]	Kp at 1 h [7]	Kp at 4 h [8]	Kp at 8 h [9]	Kp at 12 h [10]	Kp at 12 h [11]	Vd [12] [L/kg]	AUC (Rattus norvegicus [13]) [ng·h/mL]	AUC (Rattus norvegicus [14]) [ng·h/mL]	bioavailability [15] [%]	SMILES
44 (≈ 24.3 µg/mL)	0.06	0.039	241	17600	1	–	–	–	–	–	–	–	–	–	CC(C)(C)CCn1nc(-c2cccs2)c(O)c(C2=Nc3ccc(NS(C)(=O)=O)cc3S(=O)(=O)N2)c1=O
55 (≈ 29.6 µg/mL)	0.016	0.096	124	10500	1	431	243	78	64	4	0.453	27	3630	1	CC(C)CCn1nc(-c2cccs2)c(O)c(C2=Nc3ccc(NS(C)(=O)=O)cc3S(=O)(=O)N2)c1=O
